We go through nine molecules from paper PMC4506969 (International Journal for Parasitology: Drugs and Drug …, 2015).

The subject of one data set is P. falciparum Dd2. Description: P. falciparum growth inhibition assay, [3H] hypoxanthine incorporation, Dd2 line. The data set is classed as cell-based. As to conditions: Plasmodium falciparum, DD2, read-out: P. falciparum IC50 Dd2.
Data set [1] deals with tetra-acetylated histone H4 in P. falciparum 3D7 trophozoites. Description: Protein hyperacetylation assay, Western blot, anti-tetra-acetyl histone H4. The data set is classed as cell-based, Plasmodium falciparum. As to conditions: 3× IC50, 3 h; for Hyperacetylation, anti-(tetra) acetyl H4 antibody (words): vs vehicle control. Summed up:
(§1)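 Synchronous trophozoite-stage 3D7-infected erythrocytes (3–5% parasitemia, 5% haematocrit) were exposed for 3 h, with controls of 0.05% DMSO vehicle, chloroquine and a reference HDAC inhibitor. Lysis used 0.15% saponin, then PBS washes, SDS-PAGE and PVDF blotting. Rabbit primaries ran overnight at 4 °C: tetra-acetyl H4 1:2000, H3K9 1:1000, H3 N-terminus 1:500. Membranes were stripped at pH 2 and reprobed with anti-RAP2. Densitometry was RAP2-normalised and expressed as fold change vs vehicle (=1).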
In general terms: In western blotting, separated proteins are transferred to a membrane and probed.

For another data set, the system named is P. falciparum 3D7. Description: microbe, parasite or virus in culture. Format: cell-based. As to conditions: Plasmodium falciparum, 3D7, read-out: P. falciparum IC50 3D7.
A further data set deals with T. b. brucei. Particulars: read-out: T. b. brucei growth IC50; ref Carrillo et al., 2015; cited from earlier work.
For data set [2], the system named is Neonatal foreskin fibroblast (NFF) cells. Description: NFF cytotoxicity assay. The data set is classed as cell-based. As to conditions: Homo sapiens, 72 h, read-out: Mammalian cell IC50 NFF.
Another data set relates to HEK293 cells. The data set is described as follows: HEK293 cytotoxicity assay. As to conditions: read-out: Mammalian cell IC50 HEK 293. The data set is classed as cell-based.
A further data set concerns the target T1, recombinant PfHDAC1 (Plasmodium falciparum, UniProt Q7K6A1).
T1 sequence (Q7K6A1 1-449): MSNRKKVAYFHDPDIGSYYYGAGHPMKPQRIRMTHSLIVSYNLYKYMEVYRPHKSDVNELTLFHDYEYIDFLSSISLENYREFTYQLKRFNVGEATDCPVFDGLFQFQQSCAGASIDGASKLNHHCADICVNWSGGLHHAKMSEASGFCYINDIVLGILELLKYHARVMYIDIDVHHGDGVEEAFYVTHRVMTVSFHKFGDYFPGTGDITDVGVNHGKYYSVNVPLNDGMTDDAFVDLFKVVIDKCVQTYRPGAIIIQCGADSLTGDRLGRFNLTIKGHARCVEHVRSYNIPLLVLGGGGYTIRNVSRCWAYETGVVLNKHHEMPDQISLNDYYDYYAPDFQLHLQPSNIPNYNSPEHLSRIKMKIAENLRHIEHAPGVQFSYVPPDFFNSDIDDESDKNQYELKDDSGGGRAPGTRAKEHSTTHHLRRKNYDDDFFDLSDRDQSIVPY
Description: Deacetylase activity assay, recombinant PfHDAC1. The data set is classed as biochemical. As to conditions: mean (±SD) of two independent assays; for inhibition at 1 µM: read-out: PfHDAC1 % inhibition at 1 μM, 1 μM. Summed up:
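Recombinant PfHDAC1 (32 ng/ml) was incubated with test compound or control at 1 μM, or with vehicle (0.5% DMSO). Ac-RGK(Ac)-AMC fluorogenic substrate was added for 1 h at 37 °C, then activator solution for 10 min at room temperature. Fluorescence (ex 350–380/em 440–460 nm) was read within 60 min. Percent inhibition was calculated versus DMSO controls from two independent assays, each in duplicate.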

In data set [3] the test system is asexual-stage P. falciparum. Description: P. falciparum asexual-stage growth inhibition, line not specified or both lines. The data set is classed as cell-based, Plasmodium falciparum. Particulars: for IC50 / IC90: Plasmodium falciparum; for IC50: 3D7|DD2, read-out: IC50 against 3D7 and Dd2 P. falciparum lines; for IC90: in Homo sapiens, read-out: P. falciparum IC90; for P. falciparum SI (Selectivity Index): mammalian cell IC50/P. falciparum IC50, larger values indicate greater parasite selectivity.

In data set [4] the test system is T. b. brucei 427 bloodstream trypanosomes. Description: T. b. brucei growth inhibition assay. Format: cell-based, Trypanosoma brucei brucei. Particulars: for IC50: read-out: T. b. brucei IC50; for IC90: in Homo sapiens, read-out: T. b. brucei IC90; for T. b. brucei SI (Selectivity Index): mammalian cell IC50/T. brucei IC50.
Data set [5] concerns sexual stage P. falciparum gametocytes. As to conditions: ref Sun et al., 2014, cited from earlier work; for IC50: read-out: Sexual stage P. falciparum gametocytes IC50.
For data set [6], the system named is acetyl histone H3 lysine 9 in P. falciparum 3D7 trophozoites. The data set is described as follows: Protein hyperacetylation assay, Western blot, anti-acetyl histone H3 lysine 9. Format: cell-based, Plasmodium falciparum. Particulars: 3× IC50, 3 h. Summed up: as §1
The test system of data set [7] is acetyl histone H3 N-terminus in P. falciparum 3D7 trophozoites. Description: Protein hyperacetylation assay, Western blot, anti-acetyl histone H3 N-terminus. The data set is classed as cell-based, Plasmodium falciparum. As to conditions: 3× IC50, 3 h. Summed up:
as §1

In the next data set the test system is P. falciparum. Particulars: read-out: P. falciparum in vitro growth IC50; ref Patel et al., 2009; cited from earlier work.
Data set [8] is described as follows: HEK293 cytotoxicity assay. As to conditions: human, HEK293 cells. Format: cell-based.
For a further data set, the system named is early stage gametocytes. As to conditions: read-out: Early stage gametocytes IC50; ref Trenholme et al., 2014; cited from earlier work.
The next data set concerns late stage gametocytes. As to conditions: read-out: Late stage gametocytes IC50; ref Trenholme et al., 2014; cited from earlier work.

Several values for one entry are separate records, joined by “and”; a condition that tells them apart may be missing. Equal entries are not always repeated. Where two headings read alike, the source gives them in different places.

Take `O=C(/C=C/c1cccc(S(=O)(=O)Nc2ccccc2)c1)NO` [Belinostat, belinostat]: the IC50 (commonly the point on the concentration scale where inhibition reaches its midpoint) is 130 nM in the data set with P. falciparum Dd2; 60 nM with P. falciparum 3D7; 2200 nM with T. b. brucei; 2370 nM in data set [2]; 1420 nM in the data set with HEK293 cells (Homo sapiens, HEK293, 48 h); below 200 nM in [3]. For the same molecule, the IC50 in [4] (Trypanosoma brucei, 48 h) is 2610 nM. Moreover, in data set [1] (relative density vs DMSO control, normalised to RAP2), the “Fold increase in acetylation signal, anti-(tetra) acetyl H4 antibody” value is given as above 1.3 fold. The “Hyperacetylation, anti-(tetra) acetyl H4 antibody (words)” value (shortened to “Hyperacetylation … (words)”) in data set [1] is given as “caused hyperacetylation”. The inhibition (commonly the drop in the measured response relative to a control, in per cent) at 1 µM at recombinant PfHDAC1 came out at 78.5 ± 4.7%. Also, the figures for the 90% effect concentration (IC90) in [3] and in data set [4] (Trypanosoma brucei) were 120 nM and 3640 nM, respectively. For the same molecule, the “P. falciparum SI (Selectivity Index)” value in data set [3] is 11–40. Besides, in data set [4], the “Times less active against T.b. brucei than P. falciparum” value is reported as around 100 times. For the same molecule, in data set [4], the “T. b. brucei SI (Selectivity Index)” value is recorded as below 1.
In the case of `CCN(CC)CCCC(C)Nc1ccnc2cc(Cl)ccc12` (stereo not drawn) [Chloroquine, chloroquine], the IC50 is 80 nM in the data set with P. falciparum Dd2; 10 nM in the data set with P. falciparum 3D7; 48900 nM in [2]; 9920 nM in [4] (Trypanosoma brucei, 48 h). The “Hyperacetylation … (words)” value in data set [1] is recorded as “did not result in hyperacetylation”. Further, the “P. falciparum SI (Selectivity Index)” value in data set [3] was 612–4893. Moreover, the “T. b. brucei SI (Selectivity Index)” value in [4] turned out to be 5.
Turning to `CC(=O)NCC(=O)O.CC(=O)NCC(=O)O.N=C(N)c1ccc(N=NNc2ccc(C(=N)N)cc2)cc1` [Diminazene aceturate, diminazene aceturate], the half-inhibitory concentration (IC50) is above 37000 nM in the data set on HEK293 cells (48 h exposure, resazurin) and 60 nM in data set [4] (427 bloodstream form, 48 h exposure). For the same molecule, in data set [4], the “T. b. brucei SI (Selectivity Index)” value is listed as above 617.
Consider `Cc1[nH]c2ccccc2c1CCNCc1ccc(/C=C/C(=O)NO)cc1` [Panobinostat, panobinostat], for which the IC50 is 940 nM in [5]; around 20 nM with P. falciparum; 30 nM in the data set with P. falciparum Dd2; 10 nM in the data set with P. falciparum 3D7; 1600 nM in the data set on T. b. brucei; 70 nM in data set [2]. For the same molecule, in data set [4] (Trypanosoma brucei, 48 h), the IC50 was 1690 nM. Besides, the “Hyperacetylation, anti-histone H3 lysine 9 antibody” value in data set [6] is recorded as “cause hyperacetylation”. Further, the “Hyperacetylation, anti-histone H3 N-terminus antibody” value in [7] is “did not increase acetylation”. Also, the “Hyperacetylation … (words)” value in data set [1] is on record as “did not increase acetylation”; in [1] (listed as panobinostat), “did not result in hyperacetylation”. The inhibition at 1 µM at recombinant PfHDAC1 is around 100%. Moreover, the figures for the IC90 in data set [3] and in data set [4] (Trypanosoma brucei) were 10 nM and 3280 nM, respectively. In addition, the “Times less active against T.b. brucei than P. falciparum” value in [4] was around 100 times.
`N=C(N)c1ccc(OCCCCCOc2ccc(C(=N)N)cc2)cc1` [Pentamidine]: the IC50 was above 690 nM in the data set on HEK293 cells (Homo sapiens, HEK293, 48 h) and 4 nM in data set [4] (Trypanosoma brucei, 48 h). Besides, the “T. b. brucei SI (Selectivity Index)” value in data set [4] is reported as above 173.
Take `COc1ccc(C[C@H](N)C(=O)N[C@H]2[C@@H](O)[C@H](n3cnc4c(N(C)C)ncnc43)O[C@@H]2CO)cc1` [Puromycin, puromycin]: the IC50 at 48 h in data set [8] amounted to 797 nM.
Take `C/C=C1\NC(=O)[C@H]2CSSCC/C=C/[C@H](CC(=O)N[C@H](C(C)C)C(=O)N2)OC(=O)[C@H](C(C)C)NC1=O` [Romidepsin, romidepsin]: the IC50 in data set [5] is 640 nM; in the data set on P. falciparum Dd2, 130 nM; in the data set on P. falciparum 3D7, 90 nM; in data set [2] it was 1 nM; in the data set on HEK293 cells (Homo sapiens, HEK293, 48 h), below 5 nM; in data set [3], below 200 nM. Besides, in data set [4] (Trypanosoma brucei, 48 h), the IC50 was found to be 35 nM. Besides, in [5], the “Selectivity for gametocytes compared to the mammalian cell line HepG2” value is on record as above 10 fold. In addition, the “Fold increase in hyperacetylation, anti-histone H3 lysine 9 antibody” value in data set [6] (vs vehicle control) is on record as 5–6 fold. Also, in data set [1], the “Hyperacetylation … (words)” value is recorded as “caused hyperacetylation”. In addition, the inhibition at 1 µM at recombinant PfHDAC1 was determined as 48.3 ± 39.3%. Further, the IC90 (in general, the point of the concentration-response curve where the effect stands at 90%) in data set [3] was 180 nM; in data set [4] (Trypanosoma brucei) it was 100 nM. Also, in [3], the “P. falciparum SI (Selectivity Index)” value is listed as below 1. In addition, the “T. b. brucei SI (Selectivity Index)” value in data set [4] is listed as below 1.
For the molecule `CC(/C=C/C(=O)NO)=C\[C@@H](C)C(=O)c1ccc(N(C)C)cc1` [TSA, trichostatin A], the IC50 with early stage gametocytes is 90 nM; in the data set on late stage gametocytes it was 70 nM. For the same molecule, the “PfHDAC1 % inhibition at 1 μM” value on recombinant PfHDAC1 (1 μM) is ~100% and 98.9 ± 1.5%.
For the molecule `O=C(CCCCCCC(=O)Nc1ccccc1)NO` [Vorinostat, suberoylanilide hydroxamic acid], the IC50 in the data set on late stage gametocytes was 810 nM. Further, at recombinant PfHDAC1, the inhibition at 1 µM was 59.8 ± 12.7%. In addition, the “Times less active against T.b. brucei than P. falciparum” value in [4] is around 100 times. Besides, the IC90 in data set [4] (Trypanosoma brucei) was found to be 18700 nM.
